# From PubChem BioAssay AID871 (The Scripps Research Institute Molecular Screening Center, 2007)
# The campaign covered roughly 190,000 compounds. About 1,800 (0.95%) were called active. The list comes from a sample in which actives are over-represented; it also holds similar structures and randomly drawn compounds. A number with no mark means an inactive call.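 How the source made its calls: active means activation above the screen-wide mean of compound activation plus 3 SD (cut at about 130% in these data); inactive means the rest.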
# Assay: IL-6 driven STAT3 reporter potentiators, primary screen, U3A cells, luciferase, luminescence, MLSCN library (AID 871);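 further: 0% = background luminescence of wells with medium and substrate only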
# Settings: IL-6 STAT3-luciferase reporter, at 5.6 µM, stronger effect = higher value, 100% = signal with IL-6 EC80 alone
# How it was run: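 Material: STAT3-luciferase reporter U3A cells. Controls: IL-6-treated wells, 100% activation. Read-out: % activation versus median of IL-6-stimulated wells. Probe or stimulus: IL-6 stimulus at 33 ng/mL final. Timing: compound 1 h, then IL-6 6 h at 37 °C. Signal: reporter luminescence signal.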
row,Structure (SMILES),activation (% of control)
1,Cc1ccc(OCC(=O)N/N=C\c2ccco2)c(C)c1,92.2%
2,O=C(NC(Cc1c[nH]c2ccccc12)C(=O)O)/C(=C/c1ccco1)NC(=O)c1ccccc1 (stereo not given),107%
3,O=C(CN1CCCC1)N1CCN(c2ccccc2)CC1,104%
4,COc1ccccc1-c1nnc(SCC(=O)N2CC(C)CC(C)C2)o1 (stereo not given),138% (active)
5,Oc1cccc(C2c3[nH]c4ccccc4c3CCN2Cc2cnn(-c3ccccc3)c2)c1 (stereo not given),138% (active)
6,COc1ccc(CCn2c(=N)c(C(=O)NCc3ccco3)cc3c(=O)n4cccc(C)c4nc32)cc1,94.5%
7,Cc1cccc(/C=N/NC(=O)CNc2cccc3ccccc23)n1,114%
8,COc1ccc(/C=N/Nc2ncnc3sc4c(c23)CCCC4)cc1O,147% (active)
9,Oc1cccc2ccc(/C=C/c3ccc(Br)s3)nc12,146% (active)
10,COc1ccc(CC(=O)Nc2ccccc2NC(=O)c2ccco2)cc1OC,100%
11,Clc1cccc(-c2nc3nc4ccccc4nc3n2Cc2ccco2)c1,135% (active)
12,CC(NC(=O)COC(=O)C1CCN(S(=O)(=O)c2ccccc2C(F)(F)F)CC1)c1ccccc1 (stereo not given),106%
13,Cc1ccccc1OCCOc1ccc([N+](=O)[O-])cc1/C=N/n1cnnc1,111%
14,Cc1cc(NC(=O)CSc2nc3cc(Cl)ccc3c(=O)n2Cc2ccco2)no1,103%
15,O=C(CN1C(=O)CC(c2ccccc2)S(=O)(=O)c2ccccc21)NC1CCCC1 (stereo not given),101%
16,COc1ccc(-n2c(=S)[nH]c3sc4c(c3c2=O)CCc2ccccc2-4)cc1,112%
17,C/C(=N/NC(=O)c1ccc(NC(=O)c2ccc(F)cc2)cc1)c1ccccc1,85.3%
18,O=C(Nc1ccncc1)c1cc(-c2ccccn2)nc2ccc(Br)cc12,111%
19,O=C(Nc1nnc(SCc2ccccc2Cl)s1)c1cccc([N+](=O)[O-])c1,109%
20,O=C(C1=C(O)C(=O)N(Cc2ccccc2)C1c1ccco1)c1ccco1 (stereo not given),101%
21,Cc1cc(NC(=O)CN2CCCC(C)C2)n(-c2nc3ccccc3s2)n1 (stereo not given),113%
22,CCNCc1cc2cc(C)ccc2[nH]c1=O,139% (active)
23,CN(Cc1cccs1)C(=O)Cc1c[nH]c2ccccc12,86%
24,OC(COc1cccc(OCC(O)CN2CCCC2)c1)CN1CCCC1 (stereo not given),101%

row,Structure (SMILES),activation (% of control)
1,O=C(/C(=C/c1cccc(Cl)c1)c1nc2ccccc2[nH]1)c1ccccc1,98.5%
2,CCOC(=O)C1CCN(c2ncnc3c2c(-c2ccccc2)cn3-c2ccc(C)cc2)CC1,102%
3,COc1ccc(C)cc1NC(=O)c1ccc(-c2ccc(C(C)=O)cc2)o1,78.6%
4,Fc1ccc2nc(Nc3nc4c(s3)CCCC4)sc2c1,147% (active)
5,C=CCn1c(-c2ccc3[nH]c(C)c(C)c3c2)n[nH]c1=S,80.2%
6,CCCn1c(C)cc(/C=C(\C#N)C(=O)OCC(=O)Nc2cc(OC)c(OC)c(OC)c2)c1C,103%
7,C/C(=N\NC(=O)CSc1nc2ccccc2c(=O)n1-c1ccccc1C)c1cccs1,105%
8,COc1cc(-c2nnn(CC(=O)NCc3ccccc3)n2)cc(OC)c1OC,99.5%
9,NC1=NC(=O)C(Cc2cccc(Cl)c2Cl)S1 (stereo not given),98.2%
10,Cn1c(-c2ccc(F)cc2)cnc1SCC(=O)NCc1ccco1,101%
11,COc1ccc(CCNC(=O)COC(=O)Cc2cc(OC)c(OC)c(OC)c2)cc1,111%
12,Cc1ccc(S(=O)(=O)C(C#N)c2nc3ccccc3nc2N2CCCC2)cc1C (stereo not given),92.7%
13,Cc1cccc2c(=O)n3c(nc12)CCCCC3,102%
14,Cc1nn2c3ccccc3nc2n(C)c1=O,91%
15,CCOC(=O)C1C(c2ccc(Cl)cc2)NC(=S)NC1(O)C(F)(F)F (stereo not given),98.2%
16,Cc1ccc(-c2cc(C(=O)N3CCc4ccccc4C3)no2)cc1,98.3%
17,CSc1ncccc1C(=O)Nc1nc2ccc(F)cc2s1,90.7%
18,CCCCCCC(=O)Nc1nc(C)c(-c2csc(Nc3cc(Cl)ccc3OC)n2)s1,105%
19,CN1CCN(c2ccc(S(=O)(=O)Nc3ccccc3)cc2[N+](=O)[O-])CC1,79.1%
20,COc1cccc(NC(=O)C(C)Oc2ccccc2)c1 (stereo not given),97.5%
21,CCCC(=O)N1CCc2[nH]c3ccccc3c2C1,99.4%
22,Cc1sc2nc(CC(N)=O)[nH]c(=O)c2c1-c1ccccc1,96.5%
23,O=C(Nc1ccccc1)Nc1nc2ccccc2s1,100%
24,C#CCSc1nnc(-c2sc3ccccc3c2Cl)o1,125%

row,Structure (SMILES),activation (% of control)
1,COC(=O)c1[nH]c2cccc(C)c2c1NC(=O)CN1CCCc2ccccc21,140% (active)
2,O=C1c2ccccc2NC(c2ccccc2O)N1NS(=O)(=O)c1ccccc1 (stereo not given),101%
3,O=C(CCC(=O)NNc1nc2ccccc2c2nc(-c3ccccc3)nn12)NCCCN1CCCC1=O,112%
4,Oc1ccc(Br)cc1C=Nc1ccc2[nH]ncc2c1,102%
5,O=C(CSc1ccccn1)Nc1nc2c(ccc3ccccc32)s1,103%
6,CCOC(=O)N1CCN(CC(=O)Nc2ccc(F)cc2)CC1,108%
7,COc1ccc(/C=C(/CC(=O)Nc2ccc(C)cc2)c2nc3ccccc3s2)cc1,103%
8,CCOC(=O)C1(Cc2cccc(OC)c2)CCN(Cc2csc(C(C)=O)c2)CC1,92.5%
9,COc1cc(NS(=O)(=O)c2ccc(N/C=C(\C=O)c3nc4cc(Cl)ccc4o3)cc2)nc(OC)n1,159% (active)
10,O=C(COC(=O)c1ccncc1)c1ccccc1,97.1%
11,Cc1ccc(NC(=O)CN2CCc3ccccc3C2)cc1,99.5%
12,CSc1nc(N(C)NC(=O)c2cccc(C)c2)c2ccccc2n1,139% (active)
13,CCCCCC1CCC(c2nnc(SCC(C)=O)o2)CC1 (stereo not given),101%
14,C/C(=N\NC(=O)CNc1cccc2ccccc12)c1ccc(Br)s1,137% (active)
15,O=[N+]([O-])c1ccccc1Nc1ccc(O)cc1,104%
16,CCCC(=O)Nc1c(O)c2ccccc2[nH]c1=O,101%
17,COc1ccc(-c2cc(C(=O)NCc3ccco3)no2)cc1OC,101%
18,CCCCCCC(=O)Nc1nc(C)c(-c2csc(Nc3cccc(OC)c3)n2)s1,99.6%
19,Cc1cccc(NC(=S)Nc2ccc(Cl)c(Cl)c2)c1,92.4%
20,Cc1nc(NC(=O)c2cccc(Cl)c2)sc1-c1csc(Nc2cccc(Cl)c2)n1,117%
21,COc1cccc(NC(=O)c2ccc3c(SCC(=O)O)c4c(nc3c2)CCCC4)c1,106%
22,CCOC(=O)c1ccccc1NC(=S)N1CCC(C(N)=O)CC1,98.2%
23,Cc1ccc(Cl)cc1NC(=S)N(CCN(C)C)Cc1cccs1,96.1%
24,CC(=O)c1c(C)[nH]c(C(=O)NCc2ccc(C)cc2)c1C,92.2%

row,Structure (SMILES),activation (% of control)
1,COc1ccc(/C=C(\NC(=O)c2ccc(OCC(C)C)cc2)C(=O)OCc2ccco2)cc1,111%
2,Cc1csc(CN(C)C(=O)CC2C(=O)NCCN2CC(C)(C)C)n1 (stereo not given),96.6%
3,O=C(O)c1ccccc1-c1ccccc1C(=O)Nc1nccs1,101%
4,N#Cc1c(C(F)(F)F)cc(-c2ccc(Cl)cc2)nc1SCC(=O)O,142% (active)
5,CC(=O)OCc1cc2cc(C)ccc2[nH]c1=O,103%
6,Cc1cccnc1NC(=O)CSc1nnc(COc2ccc(C(C)C)cc2)n1C,98.9%
7,Cc1csc2ncc(C(=O)N(Cc3ccccc3)c3ccccn3)c(=O)n12,144% (active)
8,Nc1ccc(OCC(O)C[n+]2ccc(CCS(=O)(=O)[O-])cc2)cc1 (stereo not given),101%
9,O=C(NCC1CCN(Cc2ccccc2Cl)CC1)Nc1cccc(Cl)c1,102%
10,Cc1ccc(S(=O)(=O)Nc2nc3ccccc3nc2N2CCc3ccccc3C2)cc1,147% (active)
11,CCOC(=O)c1c(-c2cccc(C)c2)csc1NC(=O)c1c(-c2ccccc2)noc1C,137% (active)
12,CC(C)COP(=O)(c1ccc(N(C)C)cc1)C(Nc1ccccc1)c1cccnc1 (stereo not given),106%
13,COc1ccc(-c2c3c(=O)n(C)c(=O)n(C)c3cn2NC(C)=O)cc1,109%
14,Cc1cccc(C2c3[nH]c4ccccc4c3CCN2C(=O)c2cc(-c3cccn3C)n[nH]2)n1 (stereo not given),134% (active)
15,O=C(Cn1nnc2ccccc2c1=O)NCc1ccc(Cl)cc1,101%
16,Cn1cccc1C(=O)Nc1nccs1,140% (active)
17,Cc1ccc(N=Nc2c(C)[nH]n(-c3ccccc3)c2=O)cc1,147% (active)
18,NC(=O)c1ccc(NC(=O)COC(=O)C(Cc2ccccc2)NC(=O)c2ccccc2)cc1 (stereo not given),92.8%
19,COCCCNc1nc2c(-c3cccc(C(F)(F)F)c3)nnn2c2ccccc12,147% (active)
20,COc1ccc(C(CC(=O)c2ccccc2)S(=O)(=O)c2ccccc2)cc1 (stereo not given),110%
21,O=C(O)/C(=C/c1cccnc1)NC(=O)c1ccccc1,107%
22,CC1(C)CC(=O)CC2(C1)NCC(c1ccccc1Cl)c1c2[nH]c2ccccc12 (stereo not given),105%
23,CN(C)C(=O)c1ccc2c(c1)C1C3CCC(C3)C1C(c1ccccc1)N2 (stereo not given),91.5%
